Experimental findings from ChEMBL document CHEMBL1152900, “Synthesis and evaluation of the antioxidant and anti-inflammatory activity of novel coumarin-3-aminoamides and their alpha-lipoic acid adducts” (Eur J Med Chem, 2009) are described below.

Active and inactive are the calls of the source. No cut-off for these calls is given here.

A short description of series [1]: Antioxidant activity assessed as reduction of DPPH activity at 0.5 mM after 20 mins. The class given is functional. Also noted: scale not given: the % may be the effect or the level left. The gist of the method:
(§1)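 DPPH at 0.05 mM final in absolute ethanol was mixed with test compounds in ethanol at 0.1 or 0.5 mM final, with ethanol as the control. After 20 and 60 min at room temperature, absorbance was read at 517 nm. At least triplicate.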
A general note: Loss of DPPH colour is used to gauge radical scavenging.

Series [2] has as its system Rattus norvegicus. Description: Acute toxicity in rat assessed as mortality up to 0.5 mmol/kg after 24 hrs by autopsy. The class given is organism-based. Conditions: in vivo. In a few lines: (§2)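 Rats were split into 5 groups of 6–8 animals each and injected with graded doses of 0.1–0.5 mmol/kg body weight. Animals were then scored for survival and examined macroscopically and at autopsy.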

Series [3] has as its system Rattus norvegicus. The experiment in a line: In vivo antiinflammatory activity in Fisher 344 rat assessed as inhibition of carrageenan-induced paw edema at 0.01 mmol/kg, ip administered simultaneously with carrageenan measured after 3.5 hrs. The class given is functional. Conditions: Fisher 344, ip. In a few lines: (§3)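 Rats of both sexes (pregnant females excluded), bred in-house and fasted during the experiment; 6–15 per group, run twice. Test agents were suspended in water with a few drops of Tween 80 and given ip at the time of carrageenin injection. Rats were killed 3.5 h later. Injected minus uninjected paw weight gave % edema inhibition versus water-treated controls.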
A general note: In the carrageenan paw model, swelling and tenderness develop within hours.

The test system of series [4] is Rattus norvegicus. The experiment in a line: Acute toxicity in rat assessed as mortality up to 0.5 mmol/kg after 24 hrs by macroscopic analysis. It is filed as organism-based. Conditions: in vivo. In a few lines: as §2
Another series has as its system Glycine max. Description: Inhibition of soybean lipoxygenase assessed as conversion of sodium linoleate to 13-hydroperoxylinoleic acid at 0.1 mM. The gist of the method:
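Soybean lipoxygenase (enzyme solution 1/9 × 10^-4 w/v in saline) was incubated at room temperature with sodium linoleate 0.1 mM and test compounds in ethanol. Conversion to 13-hydroperoxylinoleic acid was followed at 234 nm and compared with a standard inhibitor. At least triplicate.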

Series [5] can be described thus: Antioxidant activity assessed as reduction of DPPH activity at 0.1 mM after 20 mins. The class given is functional. On the set-up: scale not given: the % may be the effect or the level left. The gist of the method: as §1
The nature of series [6]: Antioxidant activity assessed as reduction of DPPH activity at 0.1 mM after 60 mins. The class given is functional. Also noted: scale not given: the % may be the effect or the level left. In a few lines: as §1
Series [7] is described as follows: Acute toxicity in rat assessed as survival up to 0.5 mmol/kg after 24 hrs. It is filed as organism-based. Conditions: in vivo, read-out: Activity. In a few lines:
as §2

Series [8] can be described thus: Antioxidant activity against hydroxyl radical assessed as inhibition of formaldehyde production at 0.1 mM after 30 mins relative to DMSO. The class given is functional. On the set-up: scale not given: the % may be the effect or the level left. In a few lines: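 Hydroxyl radicals were generated with Fe3+, DMSO 33 mM and ascorbic acid 10 mM in 50 mM phosphate buffer, pH 7.4, with test compound at 0.1 mM final. Mixtures were incubated 30 min at 37 °C, stopped with CCl3COOH (17% w/v), and formaldehyde was read spectrophotometrically at 412. At least triplicate.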

A short description of series [9]: Antioxidant activity assessed as reduction of DPPH activity at 0.5 mM after 60 mins. The class given is functional. Also noted: scale not given: the % may be the effect or the level left. The gist of the method:
as §1

Series [10] deals with Rattus norvegicus. The experiment in a line: Antiinflammatory activity in Fisher 344 rat assessed as inhibition of carrageenan-induced paw edema at 0.001 mmol/kg, ip administered simultaneously with carrageenan measured after 3.5 hrs. It is filed as functional. Conditions: Fisher 344, ip.
Series [11] relates to Rattus norvegicus. Description: Antiinflammatory activity in Fisher 344 rat assessed as inhibition of carrageenan-induced paw edema at 0.01 mmol/kg, ip administered simultaneously with carrageenan measured after 3.5 hrs. The class given is functional. Conditions: Fisher 344, ip. The gist of the method:
as §3

The term inhibition in vivo denotes the percentage by which the read-out fell short of the control. One may read the inhibition as the share of the control response that was lost under treatment.

Take `O=C(CCCCC1CCSS1)NCCCCCCCCNC(=O)c1c(O)c2ccccc2oc1=O` (stereo not given): the Activity in series [1] was 32%; in the series on Rattus norvegicus [2], “Non-toxic”; in the series on Rattus norvegicus [4] it was “Non-toxic”; in series [5] it was 21%; in series [6], 21%; in series [9], 25%. In addition, in the series with Rattus norvegicus [3], the inhibition in vivo at 10 µmol/kg was 43%. In addition, in the series with Glycine max, the inhibition came out at 33%. Also, in series [7], the survival at 24 h turned out to be 80%. The result in [8] was inactive.

On to `O=C(O)CCCCC1CCSS1` (stereo not drawn) [LIPOIC ACID, ALPHA], for which the Activity in series [1] came to 5%; in series [5], 20%; in [6], 27%; in series [8], 38.6%; in series [9] it was 7%. Also, the inhibition in vivo at 10 µmol/kg in the series with Rattus norvegicus [3] stood at 29.6%. Besides, the inhibition in the series on Glycine max stood at 29.1%.

As for `Cc1ccc2oc(=O)c(C(=O)NCCCCCCCCNC(=O)CCCCC3CCSS3)c(O)c2c1` (stereo not given), the Activity in [1] was 89%; in the series on Rattus norvegicus [2], “Non-toxic”; in the series on Rattus norvegicus [4], “Non-toxic”; in [5], 69%; in series [6] it was 65%; in series [8] it was 100%. For the same molecule, the Activity in series [9] came out at 87%. Besides, the inhibition with Glycine max was 8.3%. For the same molecule, in [7], the survival at 24 h was 80%. Besides, the inhibition in vivo at 1 µmol/kg in the series on Rattus norvegicus [10] was 60%. In addition, in the series with Rattus norvegicus [11], the inhibition in vivo at 10 µmol/kg came out at 73%.

Turning to `Cc1c(C)c2c(c(C)c1O)CCC(C)(C(=O)O)O2` (stereo not given), the Activity in series [8] is 88.2%.

With `CC(Cc1ccc(O)c(O)c1)C(C)Cc1ccc(O)c(O)c1` (stereo not given), the figures for the Activity in series [1], in series [6] and in [9] were 97%, 83% and 98%, respectively. Also, the inhibition in the series on Glycine max worked out at 84%.

As for `NCCNC(=O)c1c(O)c2ccccc2oc1=O`, the result in [1] and in series [9] was inactive. The Activity result is “Non-toxic” with Rattus norvegicus [2]; “Non-toxic” with Rattus norvegicus [4]; 42% in series [5]; 25% in series [6]; 91% in series [8]. Moreover, in the series on Rattus norvegicus [3], the inhibition in vivo at 10 µmol/kg was found to be 59%. Further, in the series on Glycine max, the inhibition was determined as 100%. Further, in series [7], the survival at 24 h is 80%.

In the case of `NCCCCCCCCNC(=O)c1c(O)c2ccccc2oc1=O`, the Activity in series [1] was 9%; in the series with Rattus norvegicus [2] it was “Non-toxic”; in the series on Rattus norvegicus [4], “Non-toxic”; in series [5], 17%; in series [6], 8%; in series [9], 19%. Further, in the series with Rattus norvegicus [3], the inhibition in vivo at 10 µmol/kg is 48%. Besides, the inhibition entry with Glycine max was “inactive”. Besides, the survival at 24 h in series [7] stood at 80%. The outcome in [8] was inactive.

Regarding `NCCCCCCNC(=O)c1c(O)oc2ccccc2c1=O`, the Activity in [1] is 5%; in the series with Rattus norvegicus [2] it was “Non-toxic”; in the series with Rattus norvegicus [4], “Non-toxic”; in [5], 3%; in [6] it was 3%; in series [8] it was 100%. For the same molecule, the Activity in series [9] was 5%. For the same molecule, in the series with Rattus norvegicus [3], the inhibition in vivo at 10 µmol/kg amounted to 49%. Besides, the inhibition in the series with Glycine max was found to be 52%. In addition, the survival at 24 h in [7] was found to be 80%.

For the molecule `Cc1ccc2oc(=O)c(C(=O)NCCN)c(O)c2c1`, the Activity in series [1] is 70%; with Rattus norvegicus [2], “Non-toxic”; in the series with Rattus norvegicus [4] it was “Non-toxic”; in series [5], 48%; in series [6], 59%; in series [8], 100%. In [9], the Activity was found to be 65%. Besides, the inhibition in vivo at 10 µmol/kg with Rattus norvegicus [3] stood at 59%. Moreover, the inhibition in the series with Glycine max was 14%. Further, the survival at 24 h in series [7] stood at 80%.

`Cc1ccc2oc(=O)c(C(=O)NCCCCCCCCN)c(O)c2c1`: the Activity is 72% in series [1]; “Non-toxic” in the series on Rattus norvegicus [2]; “Non-toxic” in the series on Rattus norvegicus [4]; 58% in series [5]; 68% in [6]; 100% in [8]. In series [9], the Activity stood at 78%. Besides, in the series on Rattus norvegicus [3], the inhibition in vivo at 10 µmol/kg came out at 59%. In addition, the inhibition in the series on Glycine max amounted to 30%. In series [7], the survival at 24 h was 80%.

Consider `Nc1ccccc1NC(=O)c1c(O)c2ccccc2oc1=O`, for which the Activity in [1] is 85%; in the series with Rattus norvegicus [2], “Non-toxic”; with Rattus norvegicus [4] it was “Non-toxic”; in [5], 90%; in [6] it was 93%; in [9], 83%. For the same molecule, in the series with Rattus norvegicus [3], the inhibition in vivo at 10 µmol/kg is 57%. In addition, the inhibition in the series with Glycine max worked out at 23%. The survival at 24 h in series [7] was found to be 80%. The result in [8] was inactive.

As to `COc1ccc2c(c1)c(CC(=O)O)c(C)n2C(=O)c1ccc(Cl)cc1` [INDOMETHACIN], the inhibition in vivo at 10 µmol/kg in the series with Rattus norvegicus [3] was 47%.

Turning to `O=C(CCCCC1CCSS1)NCCCCCCNC(=O)c1c(O)c2ccccc2oc1=O` (stereo not given), the Activity in series [1] is 23%; in the series on Rattus norvegicus [2] it was “Non-toxic”; in the series with Rattus norvegicus [4], “Non-toxic”; in series [5], 15%; in [6] it was 18%; in [8], 96%. Further, the Activity in series [9] is 12%. For the same molecule, in the series with Glycine max, the inhibition was 18%. The survival at 24 h in [7] was determined as 80%. In the series with Rattus norvegicus [10], the inhibition in vivo at 1 µmol/kg amounted to 61%. The inhibition in vivo at 10 µmol/kg in the series with Rattus norvegicus [11] was found to be 72%.

Take `Cc1ccc2oc(=O)c(C(=O)Nc3ccccc3N)c(O)c2c1`: the Activity in series [1] is 70%; in the series with Rattus norvegicus [2], “Non-toxic”; in the series on Rattus norvegicus [4], “Non-toxic”; in series [5] it was 74%; in series [6], 65%; in [8], 100%. The Activity in series [9] is 78%. The inhibition in vivo at 10 µmol/kg with Rattus norvegicus [3] turned out to be 60%. Further, the inhibition with Glycine max came to 22%. The survival at 24 h in series [7] was determined as 80%.

Consider `CCOC(=O)c1c(O)c2cc(C)ccc2oc1=O`, for which the Activity is 20% in series [1]; “Non-toxic” with Rattus norvegicus [2]; “Non-toxic” in the series on Rattus norvegicus [4]; 18% in series [5]; 8% in series [6]; 81% in [8]. Moreover, the Activity in series [9] turned out to be 33%. Further, the inhibition in vivo at 10 µmol/kg in the series on Rattus norvegicus [3] came to 41%. Further, the inhibition in the series with Glycine max is 93%. Besides, the survival at 24 h in series [7] is 80%.

Take `CCOC(=O)c1c(O)oc2ccccc2c1=O`: the Activity in series [1] was 20%; in the series on Rattus norvegicus [2], “Non-toxic”; with Rattus norvegicus [4] it was “Non-toxic”; in [5] it was 15%; in series [6], 27%; in series [8] it was 91%. Further, in [9], the Activity stood at 13%. Moreover, the inhibition in vivo at 10 µmol/kg with Rattus norvegicus [3] was determined as 63%. Besides, the inhibition in the series on Glycine max was 93%. Further, the survival at 24 h in series [7] was found to be 80%.
